# Experiments:
# [1] = Phase I, solid tumors; ref Dean et al., 2016; cited from earlier work
# [2] = test system: palmitoyl-β-tubulin; assay: Tubulin palmitoylation in NSCLC cell lines; type: cell-based; conditions: A549 cells, 20 μM for 18 h
# [3] = test system: palmitoyl-α-tubulin; assay: Tubulin palmitoylation in NSCLC cell lines; type: cell-based; conditions: A549 cells, 20 μM for 18 h
# [4] = test system: Phospho-b-Catenin (S675); type: in vivo; conditions: A549 xenograft tumors, 2 h after final dose on day 20
# Outline: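 Xenograft tumors were harvested 2 h after the last dose, flash frozen and lysed in buffer with protease and phosphatase inhibitors. Protein was measured by BCA. Lysates from individual mice in each group were pooled so each tumor contributed equal total protein. Western blots were imaged on an infrared imager. Pools were run once, with no statistical testing.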
# [5] = test system: CALU6 non-small-cell lung tumor cells; assay: Soft agar colony formation; type: cell-based
# Outline: (§1)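 Cells were plated in 0.35% agarose in IMDM with 10% FBS, 1% non-essential amino acids and 1% L-glutamine, containing a dose–response matrix of FASN inhibitor and paclitaxel. This layer sat over a 0.6% bacto-agar base in the same medium. A compound-containing liquid feeder layer was changed weekly. After 3–4 weeks, colonies were stained with 0.005% crystal violet and wells imaged.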
# [6] = test system: 22Rv1 prostate tumor cells; assay: Soft agar colony formation; type: cell-based
# Outline: as §1
# [7] = test system: xenograft tumor models; assay: Xenograft tumor models, summary statements across models; type: in vivo, mice; conditions: three NSCLC studies (CALU6, A549, CTG-0165_P + 6)
# Outline: (§2)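 Mice with NSCLC cell-line (CALU-6, A549) or patient-derived tumors were randomized by tumor size and dosed once mean tumor size reached 150–200 mm3; ≥10 mice/group. FASN inhibitor 60 mg/kg by oral gavage once daily; paclitaxel 10 mg/kg iv every 4 days or docetaxel 8 or 6 mg/kg iv every 7 days. In combinations, FASN inhibitor was given 2 h before taxane. TGI is % tumor growth from treatment start, drug vs vehicle groups.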
# [8] = test system: MRC-5 lung fibroblasts; type: cell-based; conditions: MRC-5 fibroblasts
# [9] = test system: CALU6 NSCLC adenocarcinoma cell line xenograft; assay: CALU6 NSCLC xenograft tumor growth; type: in vivo, mice; conditions: CALU-6; TVB-3166 60 mg/kg oral once daily; paclitaxel 10 mg/kg iv every 4 days
# Outline: as §2
# [10] = test system: β-tubulin mRNA in 22Rv1 prostate tumor cells; assay: β-tubulin mRNA expression by RNA sequencing; type: cell-based; conditions: 22Rv1 cells, 48 h, 1 μM TVB-3166
compound,measurement,setting,value
Cc1nnc(-c2cc(C(=O)N3CCC(c4ccc(C#N)cc4)CC3)c(C)cc2C2CCC2)[nH]1 [TVB-2640],oral bioavailability and pharmacokinetics,[1],excellent
"CCCCCCCCCCCCCCC(Br)C(=O)O (stereo not drawn) [2-Bromo-Palmitate, 2-bromopalmitate]",decrease of palmitoyl-β-tubulin level,[2],79%
same,decrease of palmitoyl-α-tubulin level,[3],27%
CC(=O)O[C@@]12CO[C@@H]1C[C@H](O)[C@@]1(C)C(=O)[C@H](O)C3=C(C)[C@@H](OC(=O)[C@H](O)[C@@H](NC(=O)OC(C)(C)C)c4ccccc4)C[C@@](O)([C@@H](OC(=O)c4ccccc4)[C@H]21)C3(C)C [Docetaxel],inhibition of β-catenin S675 phosphorylation,[4],25%
CC(=O)O[C@H]1C(=O)[C@@]2(C)[C@H]([C@H](OC(=O)c3ccccc3)[C@]3(O)C[C@H](OC(=O)[C@H](O)[C@@H](NC(=O)c4ccccc4)c4ccccc4)C(C)=C1C3(C)C)[C@]1(OC(C)=O)CO[C@@H]1C[C@@H]2O [Paclitaxel],soft agar colony growth,[5]; 3 nM paclitaxel,strong inhibition of colony growth
same,soft agar colony growth,[5]; paclitaxel 0.3 or 1.0 nM,did not affect colony size or number
same,soft agar colony growth,[6]; 3 nM paclitaxel,strong inhibition of colony growth
same,soft agar colony growth,[6]; paclitaxel 0.3 or 1.0 nM,did not affect colony size or number
same,"tumor growth inhibition, single agent",[7],48–63%
same,effect on microtubule organization in non-tumor cells,[8],very little effect
same,TGI vs. vehicle,[9],63%
same,β-tubulin mRNA expression compared to DMSO,[10],no effect
